In ChEMBL document CHEMBL2086359, “Tormentic acid derivatives: synthesis and apoptotic activity” (Eur J Med Chem, 2012):
Calls of active or inactive are those of the source. The calls are words filed in the database; no cut-off is given here.

Columns and labels:
NIH3T3 = assay: Cytotoxicity against mouse NIH/3T3 cells after 96 hrs by SRB assay; format: cell-based
How it was run: (§1)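 Monolayer cultures kept in RPMI 1640 with 10% heat-inactivated FBS and penicillin/streptomycin at 37 °C, 5% CO2. Exponentially growing cells were seeded and treated 24 h later with serial dilutions (0–30 µM) for 96 h, with DMSO or DMF at most 0.5% final. Cells were fixed with 10% TCA at 4 °C and stained with 0.4% SRB for about 30 min. Plates were washed with 1% acetic acid and the dye dissolved in 10 mM Tris base. Absorbance was read at 570 nm and survival taken relative to untreated controls. IC50 was estimated from dose–response curves, averaged from at least 5 independent experiments.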

8505C [1] = assay: Cytotoxicity against human 8505C cells after 96 hrs by SRB assay; format: functional, cell-based; how it was run: as §1
8505C [2] = assay: Induction of apoptosis in human 8505C cells migration of phosphatidylserine from inner to outer cell membrane at 3.5 uM after 6 hrs by Annexin V-FITC/PI based FACS analysis; format: functional
A549 = assay: Cytotoxicity against human A549 cells after 96 hrs by SRB assay; format: functional, cell-based; how it was run: as §1
[3] = Cytotoxicity against human 518A2 cells after 96 hrs by SRB assay; format: functional, cell-based; how it was run: as §1
8505C [4] = assay: Induction of apoptosis in human 8505C cells after 24 to 48 hrs by DNA laddering assay; format: functional, cell-based
How it was run: (§2)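 About 1×10^6 cells were grown in 25 cm2 flasks to 80% and exposed to compound-loaded medium for 24–48 h, with blank medium as control. Cells were collected from the supernatant (300 g, 4 °C), washed in PBS and lysed. Lysates were digested with RNase for 2 h at 37 °C, then with proteinase K for 12 h at 50 °C. DNA was run on agarose gel electrophoresis ([…], 2 h).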

A2780 = assay: Cytotoxicity against human A2780 cells after 96 hrs by SRB assay; format: functional, cell-based; how it was run: as §1
[5] = Cytotoxicity against human A253 cells after 96 hrs by SRB assay; format: functional, cell-based; how it was run: as §1
MCF7 = assay: Cytotoxicity against human MCF7 cells after 96 hrs by SRB assay; format: functional, cell-based; how it was run: as §1
[6] = Cytotoxicity against human WW030272 cells after 96 hrs by SRB assay; format: cell-based; how it was run: as §1
8505C [7] = assay: Induction of apoptosis in human 8505C cells assessed as induction of cell death after 24 to 48 hrs by AO/PI exclusion dye assay; format: functional, cell-based
How it was run: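 About 1×10^6 cells were grown in 25 cm2 flasks to 80% and given compound-loaded medium for 24–48 h, with blank medium as control. Cells were recovered from the supernatant (300 g, 4 °C), washed and resuspended in PBS. They were mixed 1:1 with AO/PI solution and viewed by fluorescence microscopy: green cells were scored as apoptotic, red as necrotic.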

518A2 = assay: Induction of apoptosis in human 518A2 cells after 24 to 48 hrs by DNA laddering assay; format: functional, cell-based; how it was run: as §2
DLD-1 = assay: Cytotoxicity against human DLD1 cells after 96 hrs by SRB assay; format: functional, cell-based; how it was run: as §1

COC(=O)[C@]12CC[C@@H](C)[C@@](C)(O)[C@H]1C1=CC[C@@H]3[C@@]4(C)C[C@@H](OC(=O)CCl)[C@H](OC(=O)CCl)C(C)(C)[C@@H]4CC[C@@]3(C)[C@]1(C)CC2
IC50 (NIH3T3): 1.1 µmol | IC50 (8505C [1]): 1.6 µmol | Activity (8505C [2]): Active | IC50 (A549): 1.2 µmol | IC50 [3]: 1.1 µmol | Activity (8505C [4]): Active | IC50 (A2780): 0.8 µmol | IC50 [5]: 1.6 µmol | IC50 (MCF7): 1.5 µmol | IC50 [6]: 3.4 µmol | Activity (8505C [7]): Active | Activity (518A2): Active | IC50 (DLD-1): 2.2 µmol
